According to ChEMBL document CHEMBL3227917, “Structure-activity relationships of dimeric Catharanthus alkaloids. 2. Experimental antitumor activities of N-substituted deacetylvinblastine amide (vindesine) sulfates” (J Med Chem, 1979):

Experiments:
[1] = Antitumor activity against mouse Gardner lymphosarcoma allografted in C3H mouse assessed as tumor growth inhibition at 0.20 mg/kg, ip administered daily for 8 to 10 days; type: functional; conditions: route intraperitoneal, read-out: TGI
Summary of the method: (§1)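 Gardner lymphosarcoma in C3H mice; sulfate salts unless noted, given ip daily for 8–10 days, treatment starting 8 days after tumor implantation. Tumor growth inhibition scored as –, 0–25%; +, 26–50%; ++, 51–75%; +++, 76–100%; T, lethal to ≥5 of 10 animals per group. Average of one or more tests.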

[2] = Antitumor activity against mouse Gardner lymphosarcoma allografted in C3H mouse assessed as tumor growth inhibition at 0.40 mg/kg, ip administered daily for 8 to 10 days; type: functional; conditions: route intraperitoneal, read-out: TGI; summary of the method: as §1
[3] = Antitumor activity against mouse Ridgway osteogenic sarcoma allografted in AKR mouse assessed as tumor growth inhibition at 0.20 mg/kg, ip administered daily for 8 to 10 days compound treatment commenced 8 days after tumor implantation; type: functional; conditions: route intraperitoneal, read-out: TGI
[4] = Antitumor activity against mouse Ridgway osteogenic sarcoma allografted in AKR mouse assessed as tumor growth inhibition at 0.40 mg/kg, ip administered daily for 8 to 10 days compound treatment commenced 8 days after tumor implantation; type: functional; conditions: route intraperitoneal, read-out: TGI
[5] = Antitumor activity against mouse Gardner lymphosarcoma allografted in C3H mouse assessed as tumor growth inhibition at 0.10 mg/kg, ip administered daily for 8 to 10 days; type: functional; conditions: route intraperitoneal, read-out: TGI; summary of the method: as §1
Mus musculus [6] = assay: Toxicity in C3H mouse allografted with mouse Gardner lymphosarcoma assessed as lethality at 0.40 mg/kg, ip administered daily for 8 to 10 days; type: organism-based; set-up: dose 0.4 mg/kg, route intraperitoneal; conditions: in vivo, 0.4 mg/kg
Summary of the method: (§2)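 Tumor-bearing mice given sulfate salts ip daily for 8–10 days; values are the average of one or more tests. Toxic means lethal to ≥5 of 10 animals per group.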

Mus musculus [7] = assay: Toxicity in AKR mouse allografted with mouse Ridgway osteogenic sarcoma assessed as lethality at 0.40 mg/kg, ip administered daily for 8 to 10 days compound treatment commenced 8 days after tumor implantation; type: organism-based; set-up: dose 0.4 mg/kg, route intraperitoneal; conditions: in vivo, 0.4 mg/kg; summary of the method: as §2
[8] = Antitumor activity against mouse Gardner lymphosarcoma allografted in C3H mouse assessed as tumor growth inhibition at 0.05 mg/kg, ip administered daily for 8 to 10 days; type: functional; conditions: route intraperitoneal, read-out: TGI; summary of the method: as §1
B16 [9] = assay: Antitumor activity against mouse B16 cells allografted in C57BL/6 mouse assessed as prolongation of host survival at 0.60 mg/kg, ip administered on days 1,5 and 9; type: functional; conditions: route intraperitoneal
Summary of the method: (§3)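 B16 melanoma cells (10⁶ inoculum) implanted ip in C57BL/6 mice; groups of 10. Sulfate salts unless noted, given ip on days 1, 5 and 9. Single test. Survival prolongation is expressed as percent versus controls, with survivors counted on day 60. Toxic means deaths of ≥5 of 10 animals before the first control death.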

B16 [10] = assay: Antitumor activity against mouse B16 cells allografted in C57BL/6 mouse assessed as prolongation of host survival at 0.90 mg/kg, ip administered on days 1,5 and 9; type: functional; conditions: route intraperitoneal; summary of the method: as §3
B16 [11] = assay: Antitumor activity against mouse B16 cells allografted in C57BL/6 mouse assessed as prolongation of host survival at 1.20 mg/kg, ip administered on days 1,5 and 9; type: functional; conditions: route intraperitoneal; summary of the method: as §3
CHO [12] = assay: Mitotic arrest in CHO cells assessed as increase in cell accumulation at 0.02 ug/ml; type: functional, Cricetulus griseus
Summary of the method: (§4)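 Chinese hamster ovary cells in tissue culture, scored for mitotic arrest as increase in cells in mitotic arrest over control: +++, 40–50%; ++, 15–40%; +, 10–15%; ±, 7–10%; –, 3–7%. Cytotoxicity noted separately.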

CHO [13] = assay: Mitotic arrest in CHO cells assessed as increase in cell accumulation at 0.002 ug/ml; type: functional, Cricetulus griseus; summary of the method: as §4
CHO [14] = assay: Mitotic arrest in CHO cells assessed as increase in cell accumulation at 0.2 ug/ml; type: functional, Cricetulus griseus; summary of the method: as §4

Structure (SMILES) | inhibition in vivo at 0.2 mg/kg [1] | inhibition in vivo at 0.4 mg/kg [2] | inhibition in vivo at 0.2 mg/kg [3] | inhibition in vivo at 0.1 mg/kg [5] | Activity (Mus musculus [6]) | inhibition in vivo at 0.05 mg/kg [8] | other results
CCCCCCNC(=O)[C@@]1(O)[C@H](O)[C@]2(CC)C=CCN3CC[C@@]4(c5cc([C@@]6(C(=O)OC)C[C@@H]7CN(CCc8c6[nH]c6ccccc86)C[C@](O)(CC)C7)c(OC)cc5N(C)[C@@H]14)[C@@H]32 | 26% | 0% | 0% |  |  |  | inhibition in vivo at 0.4 mg/kg [4]: 0%
CC[C@]1(O)C[C@H]2CN(CCc3c([nH]c4ccccc34)[C@@](C(=O)OC)(c3cc4c(cc3OC)N(C)[C@H]3[C@@](O)(C(=O)NC5CCCCC5)[C@H](O)[C@]5(CC)C=CCN6CC[C@]43[C@@H]65)C2)C1 | 0% | 26% | 26% |  |  |  | inhibition in vivo at 0.4 mg/kg [4]: 51%
C=CCNC(=O)[C@@]1(O)[C@H](O)[C@]2(CC)C=CCN3CC[C@@]4(c5cc([C@@]6(C(=O)OC)C[C@@H]7CN(CCc8c6[nH]c6ccccc86)C[C@](O)(CC)C7)c(OC)cc5N(C)[C@@H]14)[C@@H]32.O=S(=O)(O)O | 76% |  |  | 0% | Toxic |  | 
C#CCNC(=O)[C@@]1(O)[C@H](O)[C@]2(CC)C=CCN3CC[C@@]4(c5cc([C@@]6(C(=O)OC)C[C@@H]7CN(CCc8c6[nH]c6ccccc86)C[C@](O)(CC)C7)c(OC)cc5N(C)[C@@H]14)[C@@H]32.O=S(=O)(O)O | 76% |  |  | 51% | Toxic |  | 
CC[C@]1(O)C[C@H]2CN(CCc3c([nH]c4ccccc34)[C@@](C(=O)OC)(c3cc4c(cc3OC)N(C)[C@H]3[C@@](O)(C(=O)N5CCCC5)[C@H](O)[C@]5(CC)C=CCN6CC[C@]43[C@@H]65)C2)C1.O=S(=O)(O)O | 0% |  | 51% |  | Toxic |  | Activity (Mus musculus [7]): Toxic
CC[C@]1(O)C[C@H]2CN(CCc3c([nH]c4ccccc34)[C@@](C(=O)OC)(c3cc4c(cc3OC)N(C)[C@H]3[C@@](O)(C(=O)NCCC#N)[C@H](O)[C@]5(CC)C=CCN6CC[C@]43[C@@H]65)C2)C1 | 76% | 76% |  | 0% |  | 0% | 
CC[C@]1(O)C[C@H]2CN(CCc3c([nH]c4ccccc34)[C@@](C(=O)OC)(c3cc4c(cc3OC)N(C)[C@H]3[C@@](O)(C(=O)NCC(O)CO)[C@H](O)[C@]5(CC)C=CCN6CC[C@]43[C@@H]65)C2)C1 (stereo partly drawn) | 26% | 51% | 26% |  |  |  | inhibition in vivo at 0.4 mg/kg [4]: 76%
CC[C@]1(O)C[C@H]2CN(CCc3c([nH]c4ccccc34)[C@@](C(=O)OC)(c3cc4c(cc3OC)N(C)[C@H]3[C@@](O)(C(=O)NCCOC(C)=O)[C@H](O)[C@]5(CC)C=CCN6CC[C@]43[C@@H]65)C2)C1.O=S(=O)(O)O | 76% |  | 76% | 51% | Toxic | 26% | Activity (Mus musculus [7]): Toxic
CCCC(=O)OCCNC(=O)[C@@]1(O)[C@H](O)[C@]2(CC)C=CCN3CC[C@@]4(c5cc([C@@]6(C(=O)OC)C[C@@H]7CN(CCc8c6[nH]c6ccccc86)C[C@](O)(CC)C7)c(OC)cc5N(C)[C@@H]14)[C@@H]32.O=S(=O)(O)O | 76% |  | 76% | 51% | Toxic | 0% | Activity (Mus musculus [7]): Toxic
CCCCCCCCCCCCCCCCCC(=O)OCCNC(=O)[C@@]1(O)[C@H](O)[C@]2(CC)C=CCN3CC[C@@]4(c5cc([C@@]6(C(=O)OC)C[C@@H]7CN(CCc8c6[nH]c6ccccc86)C[C@](O)(CC)C7)c(OC)cc5N(C)[C@@H]14)[C@@H]32 | 51% | 76% |  | 0% |  | 0% | 
CC[C@]1(O)C[C@H]2CN(CCc3c([nH]c4ccccc34)[C@@](C(=O)OC)(c3cc4c(cc3OC)N(C)[C@H]3[C@@](O)(C(=O)NCCSC(c5ccccc5)(c5ccccc5)c5ccccc5)[C@H](O)[C@]5(CC)C=CCN6CC[C@]43[C@@H]65)C2)C1 | 0% | 0% |  | 0% |  |  | survival at 0.6 mg/kg (B16 [9]): 0%; survival at 0.9 mg/kg (B16 [10]): 1%; survival at 1.2 mg/kg (B16 [11]): 4%
CC[C@]1(O)C[C@H]2CN(CCc3c([nH]c4ccccc34)[C@@](C(=O)OC)(c3cc4c(cc3OC)N(C)[C@H]3[C@@](O)(C(=O)NCCSC(c5ccc(OC)cc5)(c5ccc(OC)cc5)c5ccc(OC)cc5)[C@H](O)[C@]5(CC)C=CCN6CC[C@]43[C@@H]65)C2)C1 | 0% | 0% |  | 0% |  |  | survival at 0.6 mg/kg (B16 [9]): 16%; survival at 0.9 mg/kg (B16 [10]): 28%; survival at 1.2 mg/kg (B16 [11]): 35%
CC[C@]1(O)C[C@H]2CN(CCc3c([nH]c4ccccc34)[C@@](C(=O)OC)(c3cc4c(cc3OC)N(C)[C@H]3[C@@](O)(C(=O)NCCSSCCNC(C)=O)[C@H](O)[C@]5(CC)C=CCN6CC[C@]43[C@@H]65)C2)C1 | 0% | 51% |  | 0% |  |  | survival at 0.6 mg/kg (B16 [9]): 93%; survival at 0.9 mg/kg (B16 [10]): 118%; survival at 1.2 mg/kg (B16 [11]): 127%
CC[C@]1(O)C[C@H]2CN(CCc3c([nH]c4ccccc34)[C@@](C(=O)OC)(c3cc4c(cc3OC)N(C)[C@H]3[C@@](O)(C(=O)NCC=O)[C@H](O)[C@]5(CC)C=CCN6CC[C@]43[C@@H]65)C2)C1 | 76% | 76% |  | 26% |  | 0% | 
CC[C@]1(O)C[C@H]2CN(CCc3c([nH]c4ccccc34)[C@@](C(=O)OC)(c3cc4c(cc3OC)N(C)[C@H]3[C@@](O)(C(=O)NCC(OC)OC)[C@H](O)[C@]5(CC)C=CCN6CC[C@]43[C@@H]65)C2)C1.O=S(=O)(O)O | 76% |  |  | 76% | Toxic | 0% | 
CC[C@]1(O)C[C@H]2CN(CCc3c([nH]c4ccccc34)[C@@](C(=O)OC)(c3cc4c(cc3OC)N(C)[C@H]3[C@@](O)(C(=O)NCCC(=N)OC)[C@H](O)[C@]5(CC)C=CCN6CC[C@]43[C@@H]65)C2)C1 | 0% | 0% |  | 0% |  | 0% | 
CC[C@]1(O)C[C@H]2CN(CCc3c([nH]c4ccccc34)[C@@](C(=O)OC)(c3cc4c(cc3OC)N(C)[C@H]3[C@@](O)(C(=O)NCCc5ccc(O)cc5)[C@H](O)[C@]5(CC)C=CCN6CC[C@]43[C@@H]65)C2)C1 | 0% | 26% |  | 0% |  |  | survival at 0.6 mg/kg (B16 [9]): 125%; survival at 0.9 mg/kg (B16 [10]): 152%; survival at 1.2 mg/kg (B16 [11]): 190%
CC[C@]1(O)C[C@H]2CN(CCc3c([nH]c4ccccc34)[C@@](C(=O)OC)(c3cc4c(cc3OC)N(C)[C@H]3[C@@](O)(C(=O)NCCc5ccc(O)c(O)c5)[C@H](O)[C@]5(CC)C=CCN6CC[C@]43[C@@H]65)C2)C1 | 0% | 26% |  | 0% |  |  | survival at 0.6 mg/kg (B16 [9]): 28%; survival at 0.9 mg/kg (B16 [10]): 128%; survival at 1.2 mg/kg (B16 [11]): 154%
CC[C@]1(O)C[C@H]2CN(CCc3c([nH]c4ccccc34)[C@@](C(=O)OC)(c3cc4c(cc3OC)N(C)[C@H]3[C@@](O)(C(=O)OC)[C@H](O)[C@]5(CC)C=CCN6CC[C@]43[C@@H]65)C2)C1 |  |  |  |  |  |  | Activity (CHO [12]): 40%; Activity (CHO [13]): 3%
COc1cc2c(c(OC)c1OC)-c1ccc(OC)c(=O)cc1[C@@H](NC(C)=O)CC2 [COLCHICINE] |  |  |  |  |  |  | Activity (CHO [14]): 15%; Activity (CHO [12]): 3%
